Measurements taken from ChEMBL document CHEMBL1125281, “Identification and synthesis of a receptor binding site of human anaphylatoxin C5a” (J Med Chem, 1991).
Where a SMILES comes first, the peptide text is derived from it.

Columns and labels:
[1] = target: T1, C5a anaphylatoxin chemotactic receptor 1 (Homo sapiens, UniProt P21730); test: Inhibition of [125I]C5a binding to C5a anaphylatoxin chemotactic receptor in PMNL intact cells; inactive; assay type: cell-based
T1 sequence (P21730 whole entry): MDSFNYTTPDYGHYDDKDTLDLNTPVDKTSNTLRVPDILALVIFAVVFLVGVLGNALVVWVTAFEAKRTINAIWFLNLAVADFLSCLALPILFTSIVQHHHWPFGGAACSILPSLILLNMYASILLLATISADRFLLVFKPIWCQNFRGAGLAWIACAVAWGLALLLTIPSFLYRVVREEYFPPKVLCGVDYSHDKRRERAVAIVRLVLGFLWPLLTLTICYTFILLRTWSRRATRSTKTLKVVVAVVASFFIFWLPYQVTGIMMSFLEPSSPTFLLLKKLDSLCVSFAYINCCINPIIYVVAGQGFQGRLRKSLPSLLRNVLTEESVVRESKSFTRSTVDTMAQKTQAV
Procedure, shortened: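 Intact human PMNL isolated from peripheral blood by one-step density centrifugation. Cells incubated 20 min at 23 °C with [125I]C5a (1 × 10⁻⁹ M), test peptide and protease inhibitors. Cells separated from free ligand by centrifugation through silicone oil at 10000g; pellet γ counts read.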

[2] = target: T2, C5a anaphylatoxin chemotactic receptor 1 (Homo sapiens) (UniProt P21730); test: Compound was tested for the inhibition of [125I]C5a binding to C5a anaphylatoxin chemotactic receptor in PMNL membranes.; assay type: cell membranes; conditions: concentration not given here
T2 sequence (whole entry): T1 sequence (P21730 whole entry)

[3] = target: T1, C5a anaphylatoxin chemotactic receptor 1; test: Inhibition of [125I]-C5a anaphylatoxin chemotactic receptor binding to PMNL membranes.
[4] = target: T2, C5a anaphylatoxin chemotactic receptor 1 (Homo sapiens); test: Compound was tested for the inhibition of [125I]C5a anaphylatoxin chemotactic receptor binding to PMNL intact cells at a concentration of 0.1-1 mM.; assay type: cell-based
[5] = target: T1, C5a anaphylatoxin chemotactic receptor 1; test: Compound was tested for the inhibition of [125I]C5a binding to C5a anaphylatoxin chemotactic receptor binding to PMNL membranes.
[6] = target: T1, C5a anaphylatoxin chemotactic receptor 1; test: Compound was tested for the inhibition of [125I]C5a anaphylatoxin chemotactic receptor binding to PMNL membranes at a concentration of 0.1-1 mM
[7] = target: T1, C5a anaphylatoxin chemotactic receptor 1; test: Compound was tested for the inhibition of [125I]C5a binding to C5a anaphylatoxin chemotactic receptor in PMNL membranes; inactive; assay type: cell membranes

| Compound | Ki [1] | inhibition [4] [%] | other results |
| --- | --- | --- | --- |
| CSCC[C@H](NC(=O)[C@H](CC(=O)O)NC(=O)[C@H](CCCCN)NC(C)=O)C(=O)N[C@@H](CCC(N)=O)C(=O)N[C@@H](CC(C)C)C(=O)NCC(=O)N[C@@H](CCCN=C(N)N)C(=O)O (Ac-KDMQLGR-OH) | Not Active | – | inhibition [2]: 30% |
| CC[C@H](C)[C@H](NC(=O)[C@H](CCSC)NC(C)=O)C(=O)N[C@@H](CCCCN)C(=O)N[C@@H](C)C(=O)N[C@@H](Cc1ccccc1)C(=O)N[C@H](C(=O)N[C@@H](CCC(=O)O)C(=O)N[C@@H](CCSC)C(=O)N[C@@H](CCSC)C(=O)N[C@H](C(=O)N[C@H](C(=O)N[C@@H](C)C(=O)N[C@@H](CO)C(=O)N[C@@H](CCC(N)=O)C(=O)N[C@@H](CC(C)C)C(=O)N[C@@H](CCCN=C(N)N)C(=O)N[C@@H](C)C(=O)N[C@@H](CC(N)=O)C(=O)N[C@H](C(=O)N[C@@H](CO)C(=O)N[C@@H](Cc1c[nH]cn1)C(=O)N[C@@H](CCCCN)C(=O)N[C@@H](CC(=O)O)C(=O)N[C@@H](CCSC)C(=O)N[C@@H](CCC(N)=O)C(=O)N[C@@H](CC(C)C)C(=O)NCC(=O)N[C@@H](CCCN=C(N)N)C(=O)O)[C@@H](C)CC)C(C)C)C(C)C)[C@@H](C)O (Ac-MIKAFTEMMVVASQLRANISHKDMQLGR-OH) | – | > 20 | Ki [3]: 100 µM |
| CC[C@H](C)[C@H](NC(C)=O)C(=O)N[C@@H](CO)C(=O)N[C@@H](Cc1c[nH]cn1)C(=O)N[C@@H](CCCCN)C(=O)N[C@@H](CC(=O)O)C(=O)N[C@@H](CCSC)C(=O)N[C@@H](CCC(N)=O)C(=O)N[C@@H](CC(C)C)C(=O)N[C@@H](CCCN=C(N)N)C(=O)NCC(=O)N[C@@H](CCCN=C(N)N)C(=O)O (Ac-ISHKDMQLRGR-OH) | Not Active | – | Ki [5]: 100 µM |
| CC[C@H](C)[C@H](NC(=O)[C@H](CC(N)=O)NC(=O)[C@H](C)NC(=O)[C@H](CCCN=C(N)N)NC(=O)[C@H](CC(C)C)NC(=O)[C@H](CCC(N)=O)NC(=O)[C@H](CO)NC(=O)[C@H](C)NC(=O)[C@@H](NC(=O)[C@@H](NC(=O)[C@H](CCSC)NC(=O)[C@H](CCSC)NC(=O)[C@H](CCC(=O)O)NC(=O)[C@@H](NC(=O)[C@@H](N)Cc1ccccc1)[C@@H](C)O)C(C)C)C(C)C)C(=O)N[C@@H](CO)C(=O)N[C@@H](Cc1c[nH]cn1)C(=O)N[C@@H](CCCCN)C(=O)N[C@@H](CC(=O)O)C(=O)N[C@@H](CCSC)C(=O)N[C@@H](CCC(N)=O)C(=O)N[C@@H](CC(C)C)C(=O)NCC(=O)N[C@@H](CCCN=C(N)N)C(=O)O (H-FTEMMVVASQLRANISHKDMQLGR-OH) | – | > 20 | – |
| CC[C@H](C)[C@H](NC(=O)[C@H](CC(N)=O)NC(=O)[C@H](C)NC(=O)[C@H](CCCNC(=N)N)NC(=O)[C@H](CC(C)C)NC(=O)[C@H](CCC(N)=O)NC(=O)[C@@H](N)CO)C(=O)N[C@@H](CO)C(=O)N[C@@H](Cc1cnc[nH]1)C(=O)N[C@@H](CCCCN)C(=O)N[C@@H](CC(=O)O)C(=O)N[C@@H](CCSC)C(=O)N[C@@H](CCC(N)=O)C(=O)N[C@@H](CC(C)C)C(=O)NCC(=O)N[C@@H](CCCNC(=N)N)C(=O)O (H-SQLRANISHKDMQLGR-OH) | – | – | Ki [6]: 300 µM |
| CSCC[C@H](NC(=O)[C@H](CC(=O)O)NC(C)=O)C(=O)N[C@@H](CCC(N)=O)C(=O)N[C@@H](CC(C)C)C(=O)NCC(=O)N[C@@H](CCCN=C(N)N)C(=O)O (Ac-DMQLGR-OH) | Not Active | – | Ki [7]: Not Active |
